In ChEMBL document CHEMBL3853270, “Influence of Birch Bark Triterpenes on Keratinocytes and Fibroblasts from Diabetic and Nondiabetic Donors” (2016):
Activity calls are given as the source filed them. The rule behind the calls is not given here.

How the values were obtained:
Type in all cases: functional
Keratinocyte = test: Effect on pro-inflammatory related gene expression in diabetic adult human primary keratinocytes assessed as IL6 mRNA levels at 1.96 uM after 6 hrs by qPCR analysis
Fibroblast [1] = test: Effect on growth factor related gene expression in diabetic adult human primary fibroblasts assessed as GDF15 mRNA levels at 1.96 uM after 6 hrs by qPCR analysis
How it was run: (§1)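 Primary human dermal fibroblasts (young or adult nondiabetic, adult diabetic donor) were treated for 6 h against a 0.1% DMSO solvent control. RNA from 320 000 cells per sample was measured by Fluidigm Biomark high-throughput qPCR. Values are fold change relative to solvent control, from four independent experiments, with SD. One-way ANOVA with Bonferroni post-test was applied.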

Fibroblast [2] = test: Effect on growth factor related gene expression in diabetic adult human primary fibroblasts assessed as VEGFA mRNA levels at 1.96 uM after 6 hrs by qPCR analysis; how it was run: as §1
Fibroblast [3] = test: Effect on pro-inflammatory related gene expression in non-diabetic young human primary fibroblasts assessed as IL1B mRNA levels at 9.81 uM after 6 hrs by qPCR analysis
Fibroblast [4] = test: Effect on antiinflammatory related gene expression in non-diabetic young human primary fibroblasts assessed as NFKBIA mRNA levels at 9.81 uM after 6 hrs by qPCR analysis
How it was run: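 Primary dermal fibroblasts from one nondiabetic young, one nondiabetic adult and one diabetic adult donor; 320 000 cells per sample, 6 h at 1.96 or 9.81 μM. RNA measured on a high-throughput qPCR chip. Fold change versus 0.1% DMSO control, four independent experiments, SD, one-way ANOVA with Bonferroni post-test.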

Fibroblast [5] = test: Effect on growth factors related gene expression in non-diabetic young human primary fibroblasts assessed as FGF2 mRNA levels at 1.96 uM after 6 hrs by qPCR analysis; how it was run: as §1
[6] = Upregulation of wound healing activity related MCP1 protein levels in non-diabetic adult human primary keratinocytes at 1.96 uM after 24 hrs by bead-based suspension array analysis; details: Keratinocyte
[7] = Effect on wound healing activity in diabetic adult human primary fibroblasts assessed as upregulation of soluble VCAM1 protein levels at 1.96 uM after 24 hrs by bead-based suspension array analysis; details: Fibroblast

SMILES: C=C(C)[C@@H]1CC[C@]2(CO)CC[C@]3(C)[C@H](CC[C@@H]4[C@@]5(C)CC[C@H](O)C(C)(C)[C@@H]5CC[C@]43C)[C@@H]12 [BETULIN]
- fold change (FC) (Keratinocyte): 12.8
- fold change (FC) (Fibroblast [1]): 2.4
- fold change (FC) (Fibroblast [2]): 2.4
- fold change (FC) (Fibroblast [3]): 5.7
- fold change (FC) (Fibroblast [4]): 3.2
- fold change (FC) (Fibroblast [5]): 1.7
- Activity [6]: Active
- Activity [7]: Active
